Assay results as given in ChEMBL document CHEMBL4190353, “Synthesis, structure-activity relationships and preliminary mechanism of action of novel water-soluble 4-quinolone-3-carboxamides as antiproliferative agents” (Eur J Med Chem, 2017).

How the values were obtained:
[1] = tested on: HCT-116; experiment: Cytotoxicity against human HCT116 cells assessed as reduction in cell viability incubated for 24 hrs by MTT assay; assay type: functional, cell-based; settings: HCT-116, 24 h
Method in brief: (§1)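 Cells were kept in McCoy's 5A with 10% fetal bovine serum, streptomycin and 100 units·mL⁻¹ penicillin at 37 °C under 5% CO₂/95% air. Viability was read by MTT optical density. IC50 is the concentration that lowers optical density by 50% relative to untreated cells. Values are means with SD of at least three independent determinations.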

[2] = tested on: MCF7; experiment: Cytotoxicity against human MCF7 cells assessed as reduction in cell viability incubated for 24 hrs by MTT assay; assay type: functional, cell-based; settings: MCF7, 24 h; method in brief: as §1
[3] = tested on: RKO; experiment: Cytotoxicity against human RKO cells assessed as reduction in cell viability incubated for 24 hrs by MTT assay; assay type: functional, cell-based; method in brief: as §1
[4] = tested on: BGC-823; experiment: Cytotoxicity against human BGC823 cells assessed as reduction in cell viability incubated for 24 hrs by MTT assay; assay type: functional, cell-based; settings: BGC-823, 24 h; method in brief: as §1
[5] = Solubility in water; assay type: physicochemical
[6] = tested on: HEp-2; experiment: Cytotoxicity against human Hep2 cells assessed as reduction in cell viability incubated for 24 hrs by MTT assay; assay type: functional, cell-based; settings: HEp-2, 24 h; method in brief: as §1
[7] = tested on: HeLa; experiment: Cytotoxicity against human HeLa cells assessed as reduction in cell viability incubated for 24 hrs by MTT assay; assay type: functional, cell-based; method in brief: as §1
[8] = tested on: HCT-8; experiment: Cytotoxicity against human HCT8 cells assessed as reduction in cell viability incubated for 24 hrs by MTT assay; assay type: functional, cell-based; settings: HCT-8, 24 h; method in brief: as §1
[9] = tested on: HepG2; experiment: Cytotoxicity against human HepG2 cells assessed as reduction in cell viability incubated for 24 hrs by MTT assay; assay type: functional, cell-based; settings: HepG2, 24 h; method in brief: as §1
[10] = tested on: PC-3; experiment: Cytotoxicity against human PC3 cells assessed as reduction in cell viability incubated for 24 hrs by MTT assay; assay type: functional, cell-based; settings: PC-3, 24 h; method in brief: as §1

Row | Structure (SMILES) | IC50 [1] [µM] | IC50 [2] [µM] | IC50 [3] [µM] | IC50 [4] [µM] | solubility [5] [µg/mL] | IC50 [6] [µM] | IC50 [7] [µM] | IC50 [8] [µM] | IC50 [9] [µM] | IC50 [10] [µM]
1 | C=CCn1cc(C(=O)NCCN(CC)CC)c(=O)c2ccc(Cl)cc21.Cl | 35.6 | 47.9 | 30.1 | 12 | > 10000 | 24 | 38.9 | 30.2 | 19.1 | 44.5
2 | CCN(CC)CCCNC(=O)c1cn(C)c2cc(Cl)ccc2c1=O.Cl | 9.85 | 10 | 11.2 | 17.8 | > 10000 | 4.51 | 9.5 | 22.4 | 8.72 | 15.8
3 | CCN(CC)CCCNC(=O)c1c[nH]c2cc(Cl)ccc2c1=O.Cl | 23.3 | 22.4 | 25.2 | 23.4 | > 10000 | 25.1 | 22.4 | 28.8 | 28.2 | 39.8
4 | CCCCn1cc(C(=O)NCCN(CC)CC)c(=O)c2ccc(Cl)cc21.Cl | 21 | 35.5 | 16.8 | 7.11 | > 10000 | 22.6 | 21.6 | 46.8 | 6.92 | 44.6
5 | CCOC(=O)c1cn(Cc2ccccc2)c2cc(Cl)ccc2c1=O | 21.3 | 15.8 | 16.3 | 13.8 | – | 19.1 | 16.2 | 27.4 | 22.4 | 27.9
6 | CCN(CC)CCCNC(=O)c1cn(CC)c2cc(Cl)ccc2c1=O.Cl | 8.78 | 14.1 | 10.2 | 11.7 | > 10000 | 9.82 | 15.1 | 16.9 | 10.5 | 12.6
7 | C=CCn1cc(C(=O)OCC)c(=O)c2ccc(Cl)cc21 | > 50 | 49.8 | 48 | > 50 | – | > 50 | > 50 | 45.2 | 43.8 | > 50
8 | CCN(CC)CCCNC(=O)c1c[nH]c2cc(F)ccc2c1=O.Cl | 38.6 | 36.8 | 29.8 | 46.3 | > 10000 | 45.1 | 39.4 | 48.5 | > 50 | > 50
9 | CCOC(=O)c1cn(CC)c2cc(Cl)ccc2c1=O | > 50 | > 50 | > 50 | 40.7 | – | > 50 | > 50 | > 50 | 47.9 | > 50
10 | CCN(CC)CCCNC(=O)c1cn(Cc2ccccc2)c2cc(Cl)ccc2c1=O.Cl | 8.65 | 4.54 | 7.89 | 5.21 | > 10000 | 4.51 | 4.9 | 19.5 | 4.43 | 10.2
11 | C=CCn1cc(C(=O)NCCCN(CC)CC)c(=O)c2ccc(Cl)cc21.Cl | 18.7 | 35.5 | 16.3 | 15.1 | > 10000 | 14.5 | 19.1 | 30 | 12.6 | 14.1
12 | CCCCn1cc(C(=O)OCC)c(=O)c2ccc(Cl)cc21 | 39.8 | > 50 | 45.2 | 43.6 | – | 35.5 | > 50 | > 50 | 28.3 | 41.7
13 | CCN(CC)CCNC(=O)c1cn(C)c2cc(Cl)ccc2c1=O.Cl | 15.6 | 22.4 | 24.6 | 27.6 | > 10000 | 17.8 | 28.9 | 32.6 | 10.2 | 31.6
14 | CCN(CC)CCNC(=O)c1cn(CC)c2cc(Cl)ccc2c1=O.Cl | 19.8 | 25.1 | 23.4 | 12.3 | > 10000 | 42.3 | 13.8 | 25.1 | 9.52 | 15.9
15 | Oc1ccnc2cc(Cl)ccc12 | > 50 | > 50 | > 50 | > 50 | – | > 50 | > 50 | > 50 | > 50 | > 50
16 | CCOC(=O)c1cn(C)c2cc(Cl)ccc2c1=O | > 50 | > 50 | > 50 | 30.2 | – | 25 | > 50 | > 50 | 38 | > 50
17 | CCN(CC)CCCNC(=O)c1c[nH]c2cc(OC)ccc2c1=O.Cl | 38.9 | 34.7 | 42.5 | 40.8 | > 10000 | 40.8 | 39.8 | 44.6 | 47.9 | > 50
18 | CCN(CC)CCNC(=O)c1cn(Cc2ccccc2)c2cc(Cl)ccc2c1=O.Cl | 11.2 | 15.8 | 14.3 | 10.2 | > 10000 | 7.02 | 5.83 | 23.1 | 4.32 | 9.5
19 | CCOC(=O)c1cn(CCCc2ccccc2)c2cc(Cl)ccc2c1=O | 10.8 | 14.1 | 9.86 | 18.6 | – | 7.63 | 14.8 | 17 | 15.1 | 16.1
20 | CCN(CC)CCCNC(=O)c1c[nH]c2cc(Br)ccc2c1=O.Cl | 44.3 | 21.1 | 38.7 | 44.7 | > 10000 | 44.7 | > 50 | > 50 | 45.7 | > 50
21 | CCCCn1cc(C(=O)NCCCN(CC)CC)c(=O)c2ccc(Cl)cc21.Cl | 7.84 | 12.3 | 9.65 | 9.12 | > 10000 | 11.2 | 15.4 | 28.8 | 5.63 | 8.31
